Source: PubChem
iPSC survival up = enhancers of human iPSC single-cell survival | hiPSC single-cell survival, ATPlite luminescence; 100% = ROCK inhibitor wells, 0% = DMSO | survival enhancement, % at 20 µM | 360,000 tested, 0.044% active; in the data active means survival enhancement above about 18%;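 further: cells exposed to compounds for 16 hours before the ATP read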
SENP1 inh = blocks the human SENP1 SUMO protease catalytic domain; Q9P0U3; recombinant SENP1 catalytic domain, CyPet-SUMO1-YPet FRET cleavage; inhibition, % at 10 µM; 360,000 tested, 0.21% active; AID 624204;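 active means inhibition at least 30% at 10 µM, raw YFP signal under a set limit, fluorescence ratio 0.5 to 1.5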
Target sequence (Q9P0U3 419-644 limits assumed): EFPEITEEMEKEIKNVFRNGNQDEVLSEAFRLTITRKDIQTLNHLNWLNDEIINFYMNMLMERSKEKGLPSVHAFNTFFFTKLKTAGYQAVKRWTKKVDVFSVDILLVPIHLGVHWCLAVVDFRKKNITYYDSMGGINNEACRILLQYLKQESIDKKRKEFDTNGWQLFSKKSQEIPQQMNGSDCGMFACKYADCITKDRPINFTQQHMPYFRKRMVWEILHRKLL
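system = hSENP1 catalytic domain, recombinant | reagent = SFCypet-SUMO1-SFYpet substrate at 25 nM | doses = one dose per compound, 10 µM, 0.5% DMSO | incubation = enzyme reaction for 50 min at room temperature, dark | measured by = FRET, CFP and YFP emission | controls = no-enzyme low, enzyme-DMSO high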
Arr AP2 block = inhibitors of human beta-arrestin and AP2 interaction; 340,000 tested, 0.31% active; FITC-arrestin peptide / GST-AP2 beads, flow cytometry; AP2 beta2 appendage carries R879A mutation; inhibition, % at 10 µM; AID 504490;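 active means inhibition above a set limit, near 3 SD of compounds lacking own fluorescence, cut at about 54% in these data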
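Material – GST-tagged AP2 beta2-adaptin appendage (R879A) on 4 µm glutathione beads · Probe or stimulus – fluorescein-tagged arrestin peptide at 50 nM final · Timing – 12 min plus 1 h, RT · Detection – bead flow cytometry, FITC channel · Read-out basis – inhibition as reduced fluorescein signal on beads, percent · Medium – PBS plus Tween 20 (0.05%) and BSA (0.1%)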
Cardio protect = protects H9c2 cardiomyocytes from peroxide injury; H2O2 injury protection, ATPLite, 2 h; 360,000 tested, 0.63% active; protection from H2O2 cell death, % at 20 µM;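 active means compounds giving at least 50% protection of heart cells from peroxide-induced death in the single-dose screen, raw or plate-pattern-corrected value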
GRIN3A LBD mod = modulates the human NR3A ligand-binding domain; Tm shift relative to glycine control, % at 25 µM; 340,000 tested, 2.5% active; AID 1259313; NR3A LBD differential scanning fluorimetry, Tm shift; 0% = protein alone, 100% = glycine-bound protein;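 active means melting temperature shift of at least 10% of the positive control shift, at one fixed dose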
FAS-TE inh = FAS thioesterase (human) inhibition; P49327; recombinant FAS-TE, OMFH fluorogenic substrate, fluorescence endpoint; inhibition, % at 15 µM; 360,000 tested, 0.67% active;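 active means compounds whose normalised, plate-corrected inhibition of enzyme fluorescence in the single-dose primary screen is 50% or more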
FAS-TE conf = confirmation of human fatty acid synthase thioesterase inhibitors; recombinant FAS-TE, OMFH fluorogenic substrate, fluorescence; AID 624325; 2,300 tested, 45% active; shares compounds with FAS-TE inh; inhibition, % at 15 µM;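 active means compounds inhibiting the enzyme by at least 50% at 15 µM in any one of the replicates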
Each line names hits and unclear results; the compound was inactive in the other large screens (follow-up assays come after a bar, where shown). Most compounds without a hit are left out; they make up all but 4% or so of the library.

CC1(C)C([N+](=O)[O-])C(c2ccc(Cl)cc2)NC(c2ccc(Cl)cc2)C1[N+](=O)[O-] (centres undefined)	FAS-TE inh 65.6 | FAS-TE conf inactive
COc1ccc(C(O)c2nc(-c3cc(F)cc(Cl)c3)cs2)cc1 (centres undefined)	none (no result: Arr AP2 block, GRIN3A LBD mod)
Cc1ccc(S(=O)(=O)N(C)C)cc1NC(=O)[C@H](Cc1ccccc1)N1C(=O)c2ccccc2C1=O	FAS-TE inh 53 | FAS-TE conf inactive
CC1CCN(c2nc(Cl)nc(Nc3ccc([N+](=O)[O-])cc3)n2)CC1	FAS-TE inh 54 | FAS-TE conf inactive
Fc1cccc(Cc2c(-c3ccco3)nc3c(Cl)cc(C(F)(F)F)cn23)c1	none (no result: Arr AP2 block, GRIN3A LBD mod)
Cc1ccc(NC(=O)c2ccc(S(=O)(=O)N3CCOCC3)cc2)cc1	none
Cc1ccc(SCc2c(C(=O)N/N=C/c3ccc(C)o3)nnn2-c2nonc2N)cc1	none (no result: Arr AP2 block, GRIN3A LBD mod)
CC(C)(C)c1cc(-c2csc(Nc3ccccc3)[n+]2Cc2ccc(C(=O)O)cc2)cc(C(C)(C)C)c1O	none
Cc1ccc2c(C)c(C(=O)N3CCC(C(N)=O)(N4CCCCC4)CC3)oc2c1C	none (no result: Arr AP2 block, GRIN3A LBD mod)
CCNC(=O)C1CCCN(C(=O)c2cc(OC)c(OC)c(OC)c2)CC1 (centres undefined)	none (no result: Arr AP2 block, GRIN3A LBD mod)
N#CC(C#N)=C1SC(=Nc2ccccc2)C(=Nc2ccccc2)N1c1ccccc1	FAS-TE inh 57 | FAS-TE conf inactive
CC12C(=O)N(c3ccc(OC(=O)c4ccco4)cc3)C(=O)C1C1c3ccccc3C2c2ccccc21 (centres undefined)	FAS-TE inh 60.4 | FAS-TE conf inactive
COc1ccc(NC(=O)C(CC(=O)O)Cc2ccccc2)cc1 (centres undefined)	none
CC(c1ccccc1)n1c(SCC(=O)N2CC(=O)Nc3ccccc32)nc2ccccc2c1=O (centres undefined)	FAS-TE inh 56 | FAS-TE conf inactive
CCOC(=O)/C(C#N)=C1\Nc2ccccc2N=C1N(CC(C)C)CC(C)C	none
COc1ccc(CCNC(=O)c2cnn3ccccc23)c(OC)c1OC	none
CCc1ccc(S(=O)(=O)ON2C(=O)c3ccccc3C2=O)cc1	GRIN3A LBD mod 16.2, FAS-TE inh 81.4 | FAS-TE conf 72.1
CN(C)c1ccc(C=NNc2nc3c([nH]2)c(=O)n(C)c(=O)n3C)cc1	none
O=C(CNC(=O)c1ccc(Cl)cc1)OCc1nc2ccccc2s1	none
COc1cc(OC)c(C2=NOC(C(=O)NCc3ccc4c(c3)OCO4)C2)cc1Cl (centres undefined)	FAS-TE inh 60 | FAS-TE conf inactive
Cc1cc(C)c2cc(C#N)c(NCCCNC(=O)c3cccnc3)nc2c1	none (no result: Arr AP2 block, GRIN3A LBD mod)
O=C(CN1CCN(c2ccccc2)CC1)Nc1cccc([N+](=O)[O-])c1	FAS-TE inh 51 | FAS-TE conf 50
COc1ccc(NS(=O)(=O)c2cc(NC(=O)c3cnc(C)cn3)ccc2N2CCCCC2)cc1	FAS-TE inh 55 | FAS-TE conf inactive
CC(=O)N1CCN(c2ccccc2NC(=O)c2ccc(-c3cccc([N+](=O)[O-])c3)o2)CC1	Cardio protect 79, FAS-TE inh 66 | FAS-TE conf 42
CCCC(=O)NC1=C(Cl)C(=O)c2ccccc2C1=O	FAS-TE inh 53 | FAS-TE conf 56
COc1cc2c(C)nc3onc(-c4ccccc4)c3c2cc1OC	FAS-TE inh 69.9 | FAS-TE conf 45.1
O=C(NCc1ccco1)C(c1ccc(F)cc1)N(Cc1cccnc1)C(=O)Cn1nnc2ccccc21 (centres undefined)	none
O=C(N/N=C/c1ccc(OC(=O)c2ccccc2Cl)cc1)c1ccccn1	none
Cc1ccc(-c2cc3nc(C)cc(N4CCN(C(=O)c5ccoc5)CC4)n3n2)cc1	none (no result: Arr AP2 block, GRIN3A LBD mod)
Nc1ccn([C@@H]2O[C@H](C(=O)N(CCC3=CCCCC3)CC3CC3)[C@@H](O)[C@H]2O)c(=O)n1	none (no result: Arr AP2 block, GRIN3A LBD mod)
CSCC[C@H](NC(=O)c1cc([N+](=O)[O-])ccc1Cl)c1nc2ccccc2[nH]1	FAS-TE inh 63 | FAS-TE conf inactive
Cc1cccc(N2CCN(C(C(=O)NCc3ccccc3)c3ccc(C(F)(F)F)cc3)CC2)c1C (centres undefined)	none (no result: iPSC survival up, Arr AP2 block, Cardio protect, GRIN3A LBD mod, FAS-TE inh)
O=C(CSc1nc2ccccc2c(=O)n1-c1ccc(F)c(Cl)c1)Nc1cccc(S(=O)(=O)N2CCOCC2)c1	FAS-TE inh 78 | FAS-TE conf inactive
O=[N+]([O-])c1ccc(NC(=S)NCCc2ccc(Cl)cc2)cc1	GRIN3A LBD mod 31, FAS-TE inh 51 | FAS-TE conf inactive
CCOC(=O)C1CCCN(C(=O)c2sc(-c3ccccc3)nc2C)CC1 (centres undefined)	none (no result: Arr AP2 block, GRIN3A LBD mod)
CSC(=Nc1ccccc1)N=C(SCc1ccccc1)N(C)C	GRIN3A LBD mod 11, FAS-TE inh 84 | FAS-TE conf 90
O=C(N[C@H](CO)c1ccccc1)[C@H]1O[C@@H](n2ccc(=O)[nH]c2=O)[C@H](O)[C@@H]1O	none (no result: Arr AP2 block, GRIN3A LBD mod)
CC(C)(C)OC(=O)N1CCC(C(=O)Nc2ccc(C(=O)NC3CC3)cc2)CC1	none
CCCNC(=O)C1CCN(S(=O)(=O)c2cccs2)CC1	none
COc1cccc(C(C)(O)c2nc(-c3cccc(C#N)c3)cs2)c1 (centres undefined)	none (no result: Arr AP2 block, GRIN3A LBD mod)
CC(C)NC(=O)OCc1c(COC(=O)NC(C)C)c([N+](=O)[O-])n2c1CCC2	none (no result: Arr AP2 block, GRIN3A LBD mod)
COc1ccc(NS(=O)(=O)c2cc(NC(=O)c3ccc(Cl)cc3)ccc2N2CCOCC2)cc1	FAS-TE inh 53 | FAS-TE conf inactive
CC(C)c1ccc(/C=N/NC(=O)CN(c2cccc(Cl)c2Cl)S(C)(=O)=O)cc1	FAS-TE inh 57 | FAS-TE conf 58
COc1ccc(NC(=O)CSc2nc3ccccc3nc2N2CCCCC2)cc1	none
Cc1sc2ncnc(N3CCC(C(=O)Nc4sc5c(c4C(N)=O)CCC(C)C5)CC3)c2c1C (centres undefined)	FAS-TE inh 66 | FAS-TE conf inactive
